Measured values taken from ChEMBL document CHEMBL1139007 (J Med Chem, 2006).
Blank lines part the entries; values can stand above or below the compound they belong to.

Tests used:
[1] = target: T1, C-C chemokine receptor type 5 (Homo sapiens, UniProt P51681); test: Displacement of [125I]RANTES from CCR5 expressed in CHO cells; format: cell-based
Target sequence in this assay (P51681 whole entry): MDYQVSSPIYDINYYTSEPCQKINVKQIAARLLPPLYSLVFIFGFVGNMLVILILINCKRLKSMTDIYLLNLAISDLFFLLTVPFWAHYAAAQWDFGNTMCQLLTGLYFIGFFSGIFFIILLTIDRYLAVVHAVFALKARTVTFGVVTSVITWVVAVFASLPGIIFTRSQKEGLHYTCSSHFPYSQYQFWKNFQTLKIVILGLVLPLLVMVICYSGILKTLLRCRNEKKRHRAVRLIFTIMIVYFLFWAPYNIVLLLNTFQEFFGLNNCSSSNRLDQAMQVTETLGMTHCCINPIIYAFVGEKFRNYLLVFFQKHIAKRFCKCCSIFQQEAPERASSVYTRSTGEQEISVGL

[2] = target: T1, C-C chemokine receptor type 5; test: Inhibition of replication of R5 HIV1 Ba-L in MOLT4/CCR5 cells; format: functional, cell-based; details: Human immunodeficiency virus 1, MOLT-4
Target sequence in this assay (P51681 whole entry, looked up): as the sequence (P51681 whole entry) above

[3] = target: T1, C-C chemokine receptor type 5; details: Human immunodeficiency virus 1; Ba-L; MOLT-4; 5 nM
Target sequence in this assay (P51681 whole entry, looked up): as the sequence (P51681 whole entry) above

[4] = AUC (0-24h) in cynomolgus monkey at 1 mg/kg, iv; format: ADME, organism-based, Macaca fascicularis; parameters: time < 24 hr, dose 1 mg/kg, route intravenous; details: plasma
How it was run: (§1)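 Blood was drawn at set times (rat tail vein, dog cephalic vein, monkey femoral vein) and spun to plasma. Plasma was run on C8 HPLC, 1-min fractions counted by liquid scintillation.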

[5] = Plasma concentration in Beagle dog after 5 min at 1 mg/kg, iv; format: ADME, organism-based, Canis lupus familiaris; parameters: dose 1 mg/kg, route intravenous; how it was run: as §1
[6] = Half life in Sprague-Dawley rat plasma at 1 mg/kg, iv; format: ADME, organism-based; parameters: dose 1 mg/kg, route intravenous; how it was run: as §1
[7] = AUC (0-24h) in Beagle dog at 3 mg/kg, po; format: ADME, organism-based, Canis lupus familiaris; parameters: time < 24 hr, dose 3 mg/kg, route oral; details: plasma
[8] = Bioavailability in Beagle dog at 3 mg/kg, po; format: ADME, organism-based, Canis lupus familiaris; details: in vivo
[9] = target: T2, C-C chemokine receptor type 4 (Homo sapiens, UniProt P51679); test: Displacement of [125I]TARC from CCR4 expressed in CHO cells; format: cell-based
T2 sequence (P51679 whole entry): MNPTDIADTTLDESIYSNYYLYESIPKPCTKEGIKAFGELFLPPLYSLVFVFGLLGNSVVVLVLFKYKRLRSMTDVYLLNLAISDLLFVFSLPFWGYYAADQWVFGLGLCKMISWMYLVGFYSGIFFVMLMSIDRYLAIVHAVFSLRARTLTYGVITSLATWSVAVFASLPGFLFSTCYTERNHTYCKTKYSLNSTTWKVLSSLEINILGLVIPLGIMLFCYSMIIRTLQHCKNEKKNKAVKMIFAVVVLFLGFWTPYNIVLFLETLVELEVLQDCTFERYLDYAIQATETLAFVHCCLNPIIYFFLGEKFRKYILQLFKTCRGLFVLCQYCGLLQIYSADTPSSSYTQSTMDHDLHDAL
How it was run: (§2)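 CHO cells stably expressing the named chemokine receptor were incubated with the [125I]-labelled ligand (RANTES for CCR5 and CCR1, eotaxin for CCR3, TARC for CCR4) and varying compound concentrations. IC50 for inhibition of ligand binding is the mean of triplicate measurements.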

[10] = tested on: Human immunodeficiency virus 1; test: Inhibition of replication of R5 HIV1 KK in PMBC; format: functional, organism-based; details: Human immunodeficiency virus 1, KK
How it was run: (§3)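 PHA-stimulated PBMCs infected with clinical isolate (11-55 ng p24 per 4 × 10⁶ cells) for 4 h, washed to remove unadsorbed virus, then seeded at 2 × 10⁵ cells/well with a range of compound concentrations. On day 4 cells were split 1:2 into medium with the same compound level. IC50/IC90 for inhibition of replication; triplicate, repeated 3 or 4 times with PBMCs from different donors; means reported.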

[11] = Tmax in Sprague-Dawley rat plasma at 3 mg/kg, po; format: ADME, organism-based; parameters: dose 3 mg/kg, route oral
[12] = tested on: Human immunodeficiency virus 1; test: Inhibition of replication of R5 HIV1 CTV in PMBC; format: functional, organism-based; details: Human immunodeficiency virus 1, CTV; how it was run: as §3
[13] = AUC (0-24h) in Beagle dog at 1 mg/kg, iv; format: ADME, organism-based, Canis lupus familiaris; parameters: time < 24 hr, dose 1 mg/kg, route intravenous; details: plasma; how it was run: as §1
[14] = Half life in Beagle dog plasma at 1 mg/kg, iv; format: ADME, organism-based, Canis lupus familiaris; parameters: dose 1 mg/kg, route intravenous; how it was run: as §1
[15] = target: T3, C-C chemokine receptor type 1 (Homo sapiens, UniProt P32246); test: Displacement of [125I]RANTES from CCR1 expressed in CHO cells; format: cell-based; how it was run: as §2
T3 sequence (P32246 whole entry): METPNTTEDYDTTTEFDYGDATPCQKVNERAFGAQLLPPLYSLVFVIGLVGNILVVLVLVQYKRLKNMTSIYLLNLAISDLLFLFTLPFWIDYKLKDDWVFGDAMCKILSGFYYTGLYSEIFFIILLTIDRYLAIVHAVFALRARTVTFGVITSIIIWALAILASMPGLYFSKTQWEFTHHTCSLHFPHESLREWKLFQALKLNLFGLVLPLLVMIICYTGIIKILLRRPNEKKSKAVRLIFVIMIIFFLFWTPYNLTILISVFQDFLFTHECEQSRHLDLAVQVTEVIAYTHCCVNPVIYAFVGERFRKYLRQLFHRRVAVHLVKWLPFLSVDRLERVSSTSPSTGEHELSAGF

[16] = Cmax in cynomolgus monkey plasma at 3 mg/kg, po; format: ADME, organism-based, Macaca fascicularis; parameters: dose 3 mg/kg, route oral
[17] = AUC (0-24h) in Sprague-Dawley rat at 1 mg/kg, iv; format: ADME, organism-based; parameters: time < 24 hr, dose 1 mg/kg, route intravenous; details: plasma; how it was run: as §1
[18] = target: T4, C-C chemokine receptor type 7 (Homo sapiens, UniProt P32248); test: Displacement of [125I]MIP-3beta from CCR7 expressed in CHO cells; format: cell-based
T4 sequence (P32248 whole entry): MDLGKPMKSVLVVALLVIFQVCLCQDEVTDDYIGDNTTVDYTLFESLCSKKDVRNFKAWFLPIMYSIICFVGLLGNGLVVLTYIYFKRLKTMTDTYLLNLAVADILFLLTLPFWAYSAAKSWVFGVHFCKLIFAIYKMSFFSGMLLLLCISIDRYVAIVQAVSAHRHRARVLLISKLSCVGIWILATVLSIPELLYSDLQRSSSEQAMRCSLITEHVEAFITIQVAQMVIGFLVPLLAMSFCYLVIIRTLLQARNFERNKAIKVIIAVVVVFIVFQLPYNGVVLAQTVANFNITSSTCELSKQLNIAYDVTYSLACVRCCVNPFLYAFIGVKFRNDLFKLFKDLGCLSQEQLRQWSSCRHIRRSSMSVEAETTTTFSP
How it was run: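 CHO cells stably expressing CCR7, run in the same way as the CCR5 binding assay. Binding of [¹²⁵I]-MIP-3β was measured across a range of test compound concentrations. IC50 is the concentration that inhibits ligand binding by 50%, reported as the mean of triplicate measurements.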

[19] = target: T5, C-C chemokine receptor type 3 (Homo sapiens, UniProt P51677); test: Displacement of [125I]eotaxin from CCR3 expressed in CHO cells; format: cell-based; how it was run: as §2
T5 sequence (P51677 whole entry): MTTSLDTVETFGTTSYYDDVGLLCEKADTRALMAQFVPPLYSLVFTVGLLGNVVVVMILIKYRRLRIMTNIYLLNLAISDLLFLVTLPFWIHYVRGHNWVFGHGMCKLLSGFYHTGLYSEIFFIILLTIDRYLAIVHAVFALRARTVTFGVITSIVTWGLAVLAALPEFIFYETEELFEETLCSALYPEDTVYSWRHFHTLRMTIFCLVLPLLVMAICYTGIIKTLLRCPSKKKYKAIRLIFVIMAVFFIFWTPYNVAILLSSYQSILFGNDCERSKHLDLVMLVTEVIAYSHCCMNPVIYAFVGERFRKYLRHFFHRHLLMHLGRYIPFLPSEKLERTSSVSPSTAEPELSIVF

[20] = tested on: Human immunodeficiency virus 1; test: Inhibition of replication of R5 HIV1 HTN in PMBC; format: functional, organism-based; details: Human immunodeficiency virus 1, HTN; how it was run: as §3
[21] = tested on: Human immunodeficiency virus 1; test: Inhibition of replication of R5 HIV1 HKW in PMBC; format: functional, organism-based; details: Human immunodeficiency virus 1, HKW; how it was run: as §3
[22] = AUC (0-24h) in Sprague-Dawley rat at 3 mg/kg, po; format: ADME, organism-based; parameters: time < 24 hr, dose 3 mg/kg, route oral; details: plasma
[23] = Plasma concentration in cynomolgus monkey after 5 min at 1 mg/kg, iv; format: ADME, organism-based, Macaca fascicularis; parameters: dose 1 mg/kg, route intravenous; how it was run: as §1
[24] = Half life in cynomolgus monkey plasma at 1 mg/kg, iv; format: ADME, organism-based, Macaca fascicularis; parameters: dose 1 mg/kg, route intravenous; how it was run: as §1
[25] = Cmax in Sprague-Dawley rat plasma at 3 mg/kg, po; format: ADME, organism-based; parameters: dose 3 mg/kg, route oral
[26] = Tmax in Beagle dog plasma at 3 mg/kg, po; format: ADME, organism-based, Canis lupus familiaris; parameters: dose 3 mg/kg, route oral
[27] = Cmax in Beagle dog plasma at 3 mg/kg, po; format: ADME, organism-based, Canis lupus familiaris; parameters: dose 3 mg/kg, route oral
[28] = Tmax in cynomolgus monkey plasma at 3 mg/kg, po; format: ADME, organism-based, Macaca fascicularis; parameters: dose 3 mg/kg, route oral
[29] = AUC (0-24h) in cynomolgus monkey at 3 mg/kg, po; format: ADME, organism-based, Macaca fascicularis; parameters: time < 24 hr, dose 3 mg/kg, route oral; details: plasma
[30] = tested on: Human immunodeficiency virus 1; test: Inhibition of replication of R5 HIV1 HNK in PMBC; format: functional, organism-based; details: Human immunodeficiency virus 1, HNK; how it was run: as §3
[31] = Plasma concentration in Sprague-Dawley rat after 5 min at 1 mg/kg, iv; format: ADME, organism-based; parameters: dose 1 mg/kg, route intravenous; how it was run: as §1
[32] = tested on: Human immunodeficiency virus 1; test: Inhibition of replication of R5 HIV1 HHA in PMBC; format: functional, organism-based; details: Human immunodeficiency virus 1, HHA; how it was run: as §3
[33] = Bioavailability in Sprague-Dawley rat at 3 mg/kg, po; format: ADME, organism-based; details: in vivo
[34] = Bioavailability in cynomolgus monkey at 3 mg/kg, po; format: ADME, organism-based, Macaca fascicularis; details: in vivo

IC50 [1]: 1.9 nM
IC90 [2]: 860 nM
SMILES: CCCCOCCOc1ccc(-c2ccc3c(c2)C=C(C(=O)Nc2ccc([S+]([O-])Cc4cncn4CCC)cc2)CCN3CC(C)C)cc1 (configuration not stated)

IC50 [1]: 67 nM
SMILES: CCCCOCCOc1ccc(-c2ccc3c(c2)/C=C(/C(=O)Nc2ccc([S@@+]([O-])Cc4cncn4CCC)cc2)CCCCCN3CC(C)C)cc1

inhibition [3]: 72%
IC50 [1]: 1.7 nM
SMILES: CCCCOCCOc1ccc(-c2ccc3c(c2)/C=C(/C(=O)Nc2ccc([S@@+]([O-])Cc4cncn4CCC)cc2)CCCN3CCC)cc1

IC50 [1]: 2.4 nM
IC90 [2]: 10 nM
SMILES: CCCCOCCOc1ccc(-c2ccc3c(c2)/C=C(/C(=O)Nc2ccc([S@@+]([O-])Cc4nncn4CCC)cc2)CCCN3CC(C)C)cc1

IC50 [1]: 1.7 nM
IC90 [2]: 11 nM
SMILES: CCCCOCCOc1ccc(-c2ccc3c(c2)/C=C(/C(=O)Nc2ccc([S@@+]([O-])Cc4cncn4CCC)cc2)CCCN3Cc2cnn(C)c2)cc1

IC50 [1]: 2.2 nM
SMILES: CCCCOCCOc1ccc(-c2ccc3c(c2)/C=C(/C(=O)Nc2ccc([S@@+]([O-])Cc4nncn4CCC)cc2)CCCN3CCC)cc1

IC50 [1]: 6.8 nM
IC90 [2]: 19 nM
SMILES: CCCCOCCOc1ccc(-c2ccc3c(c2)/C=C(/C(=O)Nc2ccc([S@@+]([O-])Cc4cncn4CCC)cc2)CCCCN3CC(C)C)cc1

IC50 [1]: 25 nM
SMILES: CCCCOCCOc1ccc(-c2ccc3c(c2)/C=C(/C(=O)Nc2ccc([S@@+]([O-])Cc4cncn4CCC)cc2)CCCCCN3CCC)cc1

IC50 [1]: 4.7 nM
SMILES: CCCCOCCOc1ccc(-c2ccc3c(c2)/C=C(/C(=O)Nc2ccc([S@@+]([O-])Cc4cncn4CCC)cc2)CCCCN3CCC)cc1

SMILES: CCCCOCCOc1ccc(-c2ccc3c(c2)/C=C(/C(=O)Nc2ccc([S@@+]([O-])Cc4cncn4CCC)cc2)CCCN3CC(C)C)cc1.CS(=O)(=O)O [CENICRIVIROC MESYLATE]
AUC(0-t) at 24 h [4]: 1450 ng·h/mL
concentration at 5 min [5]: 2320 ng/mL
half-life [6]: 291 min
AUC(0-t) at 24 h [7]: 6010 ng·h/mL
bioavailability [8]: 88.5%
IC50 [9]: 1100 nM
IC50 [10]: 0.043 nM
IC90 [10]: 0.19 nM
Tmax [11]: 1.3 h
IC50 [12]: 0.07 nM
IC90 [12]: 0.31 nM
AUC(0-t) at 24 h [13]: 2310 ng·h/mL
half-life [14]: 302 min
IC50 [15]: > 10 µM
Cmax [16]: 116 ng/mL
AUC(0-t) at 24 h [17]: 7610 ng·h/mL
IC50 [18]: > 10 µM
IC50 [19]: 2400 nM
IC50 [20]: 0.089 nM
IC90 [20]: 0.32 nM
IC50 [21]: 0.049 nM
IC90 [21]: 0.16 nM
AUC(0-t) at 24 h [22]: 2320 ng·h/mL
IC90 [2]: 0.81 nM
concentration at 5 min [23]: 3110 ng/mL
half-life [24]: 365 min
Cmax [25]: 485 ng/mL
Tmax [26]: 2.7 h
Cmax [27]: 570 ng/mL
Tmax [28]: 2 h
AUC(0-t) at 24 h [29]: 670 ng·h/mL
IC50 [30]: 0.087 nM
IC90 [30]: 0.36 nM
concentration at 5 min [31]: 8020 ng/mL
IC50 [32]: 0.024 nM
IC90 [32]: 0.13 nM
bioavailability [33]: 10.2%
bioavailability [34]: 15.6%
